Entries after “also recorded” stand apart in the source; their conditions may differ.
Test system: HeLa cells
Assay: Confocal microscopy of subcellular distribution / nuclear staining
Format: cell-based
Summary of the method: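 HeLa grown in MEM alpha with 10% FBS at 37 °C, 5% CO2, seeded at 4000 cells/well on glass bottom, adhered overnight. Test compound 10–100 μM, 37 °C for 2–19 h, in complete or serum-free medium, then HBSS rinse. Confocal: 63x/1.4 oil objective, 1.1 μm optical slice, excitation 488 nm, emission 560+ nm. Dead cells excluded by morphology; percentage with nuclear staining scored.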

Row | Substance | subcellular distribution (40 μM, 2 h) | percentage of cells with additional nuclear staining (100 μM, 4 h, complete medium) | subcellular distribution (100 μM, 4 h, complete medium) | subcellular distribution (10 μM, 2 h) | subcellular distribution (10 μM, 19 h, complete medium)
1 | KKKK [Ru-KKKK] | only faint luminescence in the cytoplasm | 17% | brighter, punctate cytoplasmic staining; also recorded: punctate staining of the cytoplasm | – | –
2 | KSKKQK [Ru-KSKKQK] | – | – | – | only faint punctate luminescence in the cytoplasm and no nuclear staining | same result; also recorded: Punctate staining of the cytoplasm
3 | PKKKRKV [Ru-PKKKRKV] | – | – | – | only faint punctate luminescence in the cytoplasm and no nuclear staining | same result; also recorded: Punctate staining of the cytoplasm

Source: PMC2873839 (Bioorganic & medicinal chemistry, 2010)
